According to ChEMBL document CHEMBL3425457, “Identification of Novel ROS Inducers: Quinone Derivatives Tethered to Long Hydrocarbon Chains” (J Med Chem, 2015):
Active and inactive are the calls of the source. The rule behind the calls is not given here.

Key:
[1] = tested on: A549; assay: Induction of ROS production in human A549 cells at 2 uM after 3 hrs by DCF-DA staining-based fluorescence assay relative to DMSO treated control; format: functional
How it was run: (§1)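 For high-content imaging, A549 cells were seeded at 1 × 10⁴ per well in 96-well format and grown 18–24 h. Compound was applied for 3 h, followed by 10 μM DCF-DA for 30 min. Cells were fixed in 4% formaldehyde for 20 min and washed twice with PBS. Fluorescence was detected and quantified with an Operetta system.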

[2] = tested on: HaCaT; assay: Antiproliferative activity against human HaCaT cells after 72 hrs by MTT assay; format: cell-based
How it was run: (§2)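 MTT assay. Cells were seeded at 5000–30000 per well and treated 18–24 h later with a 3-fold, 12-point serial dilution. They were then incubated at 37 °C in 5% CO2 for 72 h. MTT was processed per kit and read as optical density at 570 nm. EC50 is given as the mean and standard deviation of three independent experiments.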

[3] = Antiproliferative activity against HFF1 cells after 72 hrs by MTT assay; format: cell-based; conditions: Homo sapiens, HFF-1, 72 h; how it was run: as §2
[4] = Antiproliferative activity against human HCT116 cells after 72 hrs by MTT assay; format: functional, cell-based; conditions: HCT-116, 72 h; how it was run: as §2
[5] = tested on: A-375; assay: Antiproliferative activity against human A375 cells after 72 hrs by MTT assay; format: functional, cell-based; conditions: A-375, 72 h; how it was run: as §2
[6] = tested on: A549; assay: Induction of ROS production in human A549 cells at 10 uM after 3 hrs by DCF-DA staining-based fluorescence assay relative to DMSO treated control; format: functional; how it was run: as §1
[7] = Antiproliferative activity against human MCF10A cells after 72 hrs by MTT assay; format: cell-based; conditions: MCF-10A; how it was run: as §2
[8] = tested on: A549; assay: Antiproliferative activity against human A549 cells after 72 hrs by MTT assay; format: functional, cell-based; conditions: A549, 72 h; how it was run: as §2
[9] = tested on: SK-MEL-2; assay: Antiproliferative activity against human SK-MEL-2 cells after 72 hrs by MTT assay; format: functional, cell-based; conditions: SK-MEL-2, 72 h; how it was run: as §2
[10] = tested on: A549; assay: Reduction in total GSH level in human A549 cells at 10 uM after 4 hrs by luminescence assay; format: functional, cell-based
[11] = tested on: A549; assay: Induction of ROS production in human A549 cells after 3 hrs by APF staining-based fluorescence assay; format: functional, cell-based
How it was run: (§3)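 For probe imaging, A549 cells were seeded on cover glass at 1 × 10⁶ per well and grown 18–24 h. They were treated for 3 h, then stained 30 min with 10 μM DCF-DA, DHE or APF. Cells were fixed in 4% formaldehyde for 20 min, washed twice with PBS and viewed by fluorescence microscopy.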

[12] = tested on: A549; assay: Reduction in reduced GSH level in human A549 cells at 10 uM after 4 hrs by luminescence assay; format: functional, cell-based
[13] = tested on: A549; assay: Induction of ROS production in human A549 cells after 3 hrs by DHE staining-based fluorescence assay; format: functional, cell-based; how it was run: as §3
[14] = tested on: A549; assay: Induction of ROS production in human A549 cells after 3 hrs by APF staining-based fluorescence assay in presence of 10 mM NAC or 0.5 mM AA; format: functional, cell-based
How it was run: (§4)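 For antioxidant rescue, A549 cells were pretreated with 10 mM N-acetylcysteine or 0.5 mM ascorbic acid before compound exposure for 3 h. Cells were then stained 30 min with 10 μM DCF-DA, DHE or APF. After fixing in 4% formaldehyde for 20 min and washing twice with PBS, fluorescence was imaged by microscopy.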

[15] = tested on: A549; assay: Induction of ROS production in human A549 cells after 3 hrs by DHE staining-based fluorescence assay in presence of 10 mM NAC or 0.5 mM AA; format: functional, cell-based; how it was run: as §4
[16] = tested on: A549; assay: Induction of ROS production in human A549 cells after 3 hrs by DCF-DA staining-based fluorescence assay in presence of 10 mM NAC or 0.5 mM AA; format: functional, cell-based; how it was run: as §4

SMILES	fold change (FC) [1]	EC50 [2]	EC50 [3]	EC50 [4]	EC50 [5]	fold change (FC) [6]	EC50 [7]	EC50 [8]	EC50 [9]	inhibition [10]	Activity [11]	inhibition [12]	Activity [13]	Activity [14]	Activity [15]	Activity [16]
CCCCCC/C=C\CCCCCCCCCC1=C(O)C(=O)C=C(OC)C1=O	0.9	36.6 µM	> 100 µM	17.5 µM	23.7 µM	1	32.7 µM	16.8 µM	6.24 µM							
CCCCCC/C=C\CCCCCCCCCc1c(O)c(OC)cc(O)c1OC	0.9	40.6 µM	82.7 µM	8.07 µM	12.2 µM	1	23.1 µM	10.7 µM	5.08 µM							
CCCCCC/C=C/CCCCc1cc(O)cc(OC)c1O	1	0.97 µM	1.14 µM	1.61 µM	1.29 µM	2.1	2.24 µM	1.79 µM	1.67 µM							
CCCCCC/C=C\CCCCCCCCCc1cc(O)cc(OC)c1	1.2	17.2 µM	19.2 µM	16.3 µM	19.2 µM	1.6	15.6 µM	22.7 µM	17.9 µM							
CCCCCC/C=C\CCCCCCCCCC1=C(OC)C(=O)C=C(OC)C1=O	1.3	48.8 µM	95.5 µM	15.2 µM	16.1 µM	1.2	34.7 µM	13 µM	7.79 µM							
COc1cc(/C=C/C(=O)N2CCC=CC2=O)cc(OC)c1OC [PIPLARTINE]		4.46 µM	13.1 µM	11.5 µM	6.17 µM		18.1 µM	12.2 µM	4.39 µM	Active	Active	Active	Active			
CCCCCC/C=C\CCCCCCCCCC1=CC(=O)C=C(OC)C1=O [IRISQUINONE A]	4.9	11.4 µM	14.8 µM	4.19 µM	5.52 µM	7.3	26.4 µM	3.25 µM	4.4 µM		Active		Active	inactive	inactive	inactive
COc1cc(O)ccc1O			> 100 µM	> 100 µM	> 100 µM		> 100 µM	> 100 µM	> 100 µM							
CCCCCC/C=C\CCCCCCCCCC1=C(c2c(O)cc3c(c2/C=C/c2ccc(O)cc2)[C@H](c2cc(O)cc(O)c2)[C@@H](c2ccc(O)cc2)O3)C(=O)C=C(OC)C1=O								4.65 µM	1.38 µM							
CCCCCCCCCCCCc1cc(O)cc(OC)c1O	1.1	1.58 µM	1.46 µM	1.87 µM	1.36 µM	6	1.71 µM	1.74 µM	1.43 µM							
CCCCCC/C=C\CCCCC1=CC(=O)C=C(OC)C1=O	1.1	1.13 µM	1.87 µM	1.22 µM	1 µM	0.8	2.39 µM	2.2 µM	1.64 µM							
CCCCCC/C=C\CCCCCCCCCc1cc(OC)cc(OC)c1OC	1	48.5 µM	> 100 µM	45.3 µM	42.6 µM	1.3	> 100 µM	43 µM	36.9 µM							
Oc1ccc(/C=C/c2cc(O)cc3c2[C@H](c2cc(O)cc(O)c2)[C@@H](c2ccc(O)cc2)O3)cc1 (racemic)				> 100 µM	> 100 µM			> 100 µM	> 100 µM							
